The sample as a whole holds a higher share of hits than the screen did.
HUVEC prolif 384: blocks proliferation of human endothelial cells | HUVEC proliferation, CellTiter-Glo luminescence, 72 h; stronger effect = lower value | viability, % at 10 µM (by protocol) | hit rate 1.1% among 86,000 | AID 648;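 active means viability at or below 30%; inactive means viability above 30%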;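 further: 100% = median luminescence of DMSO-only cell control wells on each plate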
PTEN del growth: PTEN-deleted cell growth suppression | HCT116 PTEN-null viability, CellTiter-Glo, 60 h; stronger effect = lower value | viability, % at 10 µM | hit rate 1.2% among 140,000;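 active means viability at or below a set limit, 4 SD under the median of all tested compounds, cut at about 3.7% in these data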;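 further: PTEN knockout HCT116 line with beta catenin targeted HCT116 as companion control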
Fibroblast inh: blocks proliferation of human lung fibroblasts | LL 47 human lung fibroblast viability, ATP luminescence; stronger effect = lower value | viability, % at 10 µM | hit rate 1.1% among 85,000 | AID 719;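 active means viability at or below 50% in the single dose screen; inactive means viability above 50%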;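 further: compound exposure lasted 72 h before the ATP readout; 100% = median luminescence of untreated cell-only wells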
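Material: Human LL 47 lung fibroblast cells | Input: 1,150 cells/well | Buffer or medium: IMEM plus 15% FBS | Compound dosing: 0.1% DMSO in all compound wells | Times: Overnight cell rest, 72 h compound treatment at 37 °C | Signal: CellTiter-Glo luminescence measuring cellular ATP | Measure: % viability versus median cells-only luminescence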
H69AR inhibit: growth inhibitors of human H69AR lung tumor cells; H69AR lung tumor viability, ATP luminescence, 72 h; stronger effect = lower value; hit rate 6% among 85,000; viability, % at 10 µM;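 active means viability at or below 40%; inactive means viability above 40%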;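 further: multidrug resistant small cell line overexpressing MRP-1 efflux transporter; 100% = mean luminescence of untreated control wells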
bCat KO growth: beta-catenin-lacking colon tumor cell growth suppression; HCT116 beta-catenin knockout viability, CellTiter-Glo, 60 h; stronger effect = lower value; viability, % at 10 µM; hit rate 1.5% among 140,000; AID 818;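 active means viability at or under a set limit, the compound median less 4 SD, cut at about 6% in these data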;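 further: 0% = Hyamine 1622 control at 20 µM and 100% = untreated cell control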
* hit, by the source's call; . = not tested or not shown.

SMILES	HUVEC prolif 384	PTEN del growth	Fibroblast inh	H69AR inhibit	bCat KO growth
COc1ccc(NC(=O)c2ccccc2NC(=O)COc2ccccc2)cc1	30	93	90	85	95
COn1c(SCc2ccc(C)cc2C)nc2ccccc2c1=O	89	47	93	31*	50
CCOC(=O)C1=C(C)Nc2ncnn2C1/C=C/c1ccccc1 (stereo not given)	81	73	75	23*	81
COCCCn1[nH]c2c3c(ccc2c1=O)C(=O)c1ccccc1C3=O	6.8*	28	87	86	28
CC(C)Oc1ccc(CNC(=S)N/N=C/c2cccnc2)cc1	.	84	.	.	83
CCOC(=O)c1[nH]c(C)c(C(=O)NCc2cccnc2)c1C	107	93	107	92	95
Cc1ccc2nc(NC(=O)C3CCCN(S(=O)(=O)c4cccnc4)C3)sc2c1 (stereo not given)	100	76	109	28*	80
Cn1c(=O)[nH]c(=O)c2c1nc(N1CCOCC1)n2CCN1CCOCC1	103	88	107	90	88
CCOC(=O)/C(=C\c1ccccc1)C(=O)c1cc(C(C)=O)c(Nc2ccccc2)s1	3.8*	2.4*	19*	2.1*	7
O=C(CSCCO)Nc1ccc(C2CCCCC2)cc1	100	61	89	93	58
Cc1ccc(C2C(/C=C3/SC(=S)NC3=O)=C(c3cccs3)Oc3ccccc32)cc1 (stereo not given)	49	60	92	14*	64
O=c1c2ccccc2nc2c3ccccc3c(NCc3ccco3)nn12	82	66	94	74	68
Cc1ccc(-c2c(=O)n(OCc3ccccn3)c3ccccc3[n+]2[O-])cc1	.	104	.	.	115
Cc1nn(-c2cc(N3CCCC3)ccc2[N+](=O)[O-])c(=O)c2ccccc12	83	88	103	33*	91
COc1ccc(CC(=O)N2CCN(c3ccc(C4=NNC(=O)CC4C)cc3)CC2)cc1 (stereo not given)	.	87	.	.	94
Cc1c(CCOC(=O)CC23CC4CC(CC(C4)C2)C3)sc[n+]1CC(=O)c1ccc(Br)cc1	2.2*	7	26*	1.3*	4.8*
Cc1ccc(C(=O)CC(=O)c2cc(Cl)ccc2O)cc1	9.4*	64	30*	5.2*	66
COc1ccc(Nc2cc(C)nc3nc(C)nn23)cc1Cl	104	95	106	72	76
COCCN(C(=O)C(F)(F)F)C(C(=O)NC1CCCCC1)c1ccco1 (stereo not given)	90	81	105	93	92
CCC/C(O)=C1\C(=O)CC(C)(C)CC1=Nc1ccc(OC)cc1OC	60	22	57	21*	19
Cc1oc(-c2ccc(Cl)cc2)nc1CN1CCCC(C(=O)NCc2ccccn2)C1 (stereo not given)	102	72	111	71	68
CCSC1(SCC)N=C(N)C2(C#N)C(c3ccccc3)NC3=C(CCC3)C12C#N (stereo not given)	97	89	97	78	76
Cc1ccc(Sc2nc3c(c(=O)[nH]c(=O)n3C)n2CCc2ccccc2)cc1	68	2.8*	82	14*	11
Oc1ccc(C=Nc2ccc3ncccc3c2)c(O)c1	83	1.7*	106	94	1.9*
C=C(C)C(=O)OC1(C(F)(F)F)Oc2cc(C)ccc2NC1=O (stereo not given)	15*	97	17*	1.5*	106
SMILES	HUVEC prolif 384	PTEN del growth	Fibroblast inh	H69AR inhibit	bCat KO growth
FC(F)(F)c1cccc(Oc2nc(-c3ccccc3)nnc2C(F)(F)F)c1	.	96	.	.	96
Cc1c(-c2nc(N)nc(Nc3ccccc3)n2)oc2ccccc12	62	49	97	14*	58
COc1ccc(C2NC(C(=O)O)CS2)cc1COCC(F)(F)F (stereo not given)	102	100	98	93	99
CC1CCCN(C(=O)CCCn2c(=S)[nH]c3ccccc3c2=O)C1 (stereo not given)	98	93	95	97	97
CCCCNS(=O)(=O)c1ccc2nc(SCC(=O)Nc3sccc3C#N)[nH]c2c1	50	54	94	21*	47
Cc1cc(=O)oc2cc(OCC3CC(c4ccccc4)=NO3)ccc12 (stereo not given)	64	43	91	24*	40
Cn1cnc2cc(NS(=O)(=O)c3ccc(Br)cc3)ccc21	98	61	85	39*	67
CCOc1ccc(CN2CCNC(=O)C2CC(=O)OC)cc1 (stereo not given)	104	101	106	100	106
CC(C)(C)C1CC=C2C(C#N)=C(N)C(C#N)(C#N)C(c3cccs3)C2C1 (stereo not given)	2.1*	.	88	65	.
